Source: ChEMBL document CHEMBL1140336, “Synthesis, structure-activity relationships, and biological evaluation of fatty alcohol phosphates as lysophosphatidic acid receptor ligands, activators of PPARgamma, and inhibitors of autotaxin” (J Med Chem, 2005)

Assays:
[1] = system: PC-3; assay: Inhibitory concentration against LPA expressed in PC-3 cells; Weak antagonist; type: functional, cell-based, Homo sapiens
How it was run: (§1)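 Fura-2 Ca2+ assay. RH7777 cells stably expressing LPA1, LPA2 or LPA3, or PC-3 cells (endogenous LPA1-3), seeded at 50000 cells/well on poly-D-lysine and grown overnight. Serum-starved in modified Krebs, pH 7.4, for 6-8 h (PC-3: 12 h), then Fura-2 AM loaded for 35 min. Compound added at 15 s; wells read 80-120 s. Transient taken as peak minus baseline 340/380 ratio. Antagonism: LPA 18:1 coapplied; highest concentration 30 μM.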

[2] = molecular target: T1, Lysophosphatidic acid receptor 2 (Homo sapiens, UniProt Q9HBW0); assay: Inhibition of LPA-induced calcium transients in RH7777 rat hepatoma cells expressing LPA2 receptor; type: functional, cell-based
T1 sequence (Q9HBW0 whole entry): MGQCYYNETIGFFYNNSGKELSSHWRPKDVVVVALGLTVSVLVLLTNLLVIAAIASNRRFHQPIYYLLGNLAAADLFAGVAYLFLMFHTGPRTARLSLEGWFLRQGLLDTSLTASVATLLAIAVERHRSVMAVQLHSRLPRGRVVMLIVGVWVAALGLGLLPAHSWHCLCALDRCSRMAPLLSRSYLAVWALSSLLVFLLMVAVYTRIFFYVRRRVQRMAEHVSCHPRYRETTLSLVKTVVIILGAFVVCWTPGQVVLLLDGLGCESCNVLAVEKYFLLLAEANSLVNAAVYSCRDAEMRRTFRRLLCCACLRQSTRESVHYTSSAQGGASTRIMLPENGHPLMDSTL

[3] = molecular target: T2, Lysophosphatidic acid receptor 3 (Homo sapiens, UniProt Q9UBY5); assay: Inhibition of LPA-induced calcium transients in RH7777 rat hepatoma cells expressing LPA3 receptor; No effect; type: functional, cell-based; how it was run: as §1
T2 sequence (Q9UBY5 whole entry): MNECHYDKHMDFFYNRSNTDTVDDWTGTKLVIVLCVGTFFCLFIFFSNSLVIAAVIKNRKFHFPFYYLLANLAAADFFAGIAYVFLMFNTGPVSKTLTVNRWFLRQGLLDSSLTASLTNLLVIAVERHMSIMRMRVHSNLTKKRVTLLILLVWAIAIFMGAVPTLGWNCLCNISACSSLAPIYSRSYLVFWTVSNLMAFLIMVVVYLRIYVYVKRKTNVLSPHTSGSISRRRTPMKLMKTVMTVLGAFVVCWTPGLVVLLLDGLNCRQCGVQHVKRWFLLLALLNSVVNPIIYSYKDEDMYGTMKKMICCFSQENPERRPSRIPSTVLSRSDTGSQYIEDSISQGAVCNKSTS

[4] = molecular target: T3, Lysophosphatidic acid receptor 1 (Homo sapiens, UniProt Q92633); assay: (§2) Inhibition of LPA-induced calcium transients in RH7777 rat hepatoma cells expressing LPA1 receptor; No effect; type: functional, cell-based
T3 sequence (Q92633 whole entry): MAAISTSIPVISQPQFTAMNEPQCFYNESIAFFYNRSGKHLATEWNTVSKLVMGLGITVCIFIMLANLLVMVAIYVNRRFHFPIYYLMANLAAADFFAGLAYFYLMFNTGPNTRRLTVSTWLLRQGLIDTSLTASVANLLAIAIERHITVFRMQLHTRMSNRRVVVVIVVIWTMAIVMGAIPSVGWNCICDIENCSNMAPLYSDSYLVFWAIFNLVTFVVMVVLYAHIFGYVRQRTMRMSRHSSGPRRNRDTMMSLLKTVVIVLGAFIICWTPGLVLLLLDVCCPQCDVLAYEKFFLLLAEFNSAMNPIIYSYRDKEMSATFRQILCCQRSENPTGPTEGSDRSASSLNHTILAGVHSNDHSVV

[5] = molecular target: T2, Lysophosphatidic acid receptor 3; assay: Binding affinity for Lysophosphatidic acid receptor 3 expressed in RH7777 rat hepatoma cells; type: cell-based; how it was run: as §1
[6] = molecular target: T2, Lysophosphatidic acid receptor 3; assay: Inhibition of LPA-induced calcium transients in RH7777 rat hepatoma cells expressing LPA3 receptor; type: functional, cell-based; how it was run: as §1
[7] = molecular target: T1, Lysophosphatidic acid receptor 2; assay: Inhibition of LPA-induced calcium transients in RH7777 rat hepatoma cells expressing LPA2 receptor; No effect; type: functional, cell-based; how it was run: as §1
[8] = Percent maximal efficacy in PC-3 cells; type: functional, Homo sapiens
How it was run: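 PC-3 human prostate cancer cells, which express LPA1-3 endogenously, 50000 cells/well. Serum-starved 12 h in modified Krebs, loaded with Fura-2 AM, read in a FlexStation. Ca2+ transient = 340/380 ratio peak minus baseline. Agonism (Emax as % of maximal LPA 18:1 response) and inhibition of LPA-induced transients were measured.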

[9] = molecular target: T3, Lysophosphatidic acid receptor 1; assay: as §2; type: functional, cell-based; how it was run: as §1; remark: listed apart in the source

- IC50 [1]: Partial antagonist
- EC50 [2]: ~11 µM
- EC50 [3]: Not Active
- IC50 [4]: Not Active
- Ki [5]: 2.33 µM
- IC50 [6]: 5.57 µM
- IC50 [7]: Not Active
- EC50 [9]: Not Active
SMILES: CCCCCCCCCCCCCCCC(=O)N[C@@H](Cc1ccc(OP(=O)(O)O)cc1)C(=O)O
- Emax [8]: 25%
